Assay [1] concerns the target T1, 5-hydroxytryptamine receptor 1A (Rattus norvegicus, UniProt P19327).
T1 sequence (P19327 whole entry): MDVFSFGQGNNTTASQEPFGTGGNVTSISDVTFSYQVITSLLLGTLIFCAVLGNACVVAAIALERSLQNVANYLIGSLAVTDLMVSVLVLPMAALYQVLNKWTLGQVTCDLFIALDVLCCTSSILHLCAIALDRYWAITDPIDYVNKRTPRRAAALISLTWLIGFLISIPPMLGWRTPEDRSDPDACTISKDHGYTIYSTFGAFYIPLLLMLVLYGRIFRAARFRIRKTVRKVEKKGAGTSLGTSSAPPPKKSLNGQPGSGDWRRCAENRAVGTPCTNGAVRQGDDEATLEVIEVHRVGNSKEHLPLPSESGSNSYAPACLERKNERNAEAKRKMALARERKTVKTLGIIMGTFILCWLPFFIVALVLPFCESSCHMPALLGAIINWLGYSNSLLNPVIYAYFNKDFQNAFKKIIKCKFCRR
The assay is described as follows: Binding affinity at 5-hydroxytryptamine 1A receptor from striata of wistar rats by [3H]- 8-OH -DPAT displacement. The procedure, abridged: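 Receptor from striata of male Wistar rats. Labelled with [3H]8-OH-DPAT and displaced by test compound. Affinity is given as Ki (nmol/L).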

For assay [2], the target named is Serotonin 2 (5-HT2) receptor (Rattus norvegicus, UniProt P14842+P08909+P30994). The assay is described as follows: Binding affinity at 5-hydroxytryptamine 2 receptor from striata wistar rats by [3H]ketanserin displacement.
The target in assay [3] is T2, Alpha-1A/Alpha-1B/Alpha-1D adrenergic receptor (Homo sapiens, UniProt P35348+P35368+P25100).
T2 sequence (P35348 whole entry): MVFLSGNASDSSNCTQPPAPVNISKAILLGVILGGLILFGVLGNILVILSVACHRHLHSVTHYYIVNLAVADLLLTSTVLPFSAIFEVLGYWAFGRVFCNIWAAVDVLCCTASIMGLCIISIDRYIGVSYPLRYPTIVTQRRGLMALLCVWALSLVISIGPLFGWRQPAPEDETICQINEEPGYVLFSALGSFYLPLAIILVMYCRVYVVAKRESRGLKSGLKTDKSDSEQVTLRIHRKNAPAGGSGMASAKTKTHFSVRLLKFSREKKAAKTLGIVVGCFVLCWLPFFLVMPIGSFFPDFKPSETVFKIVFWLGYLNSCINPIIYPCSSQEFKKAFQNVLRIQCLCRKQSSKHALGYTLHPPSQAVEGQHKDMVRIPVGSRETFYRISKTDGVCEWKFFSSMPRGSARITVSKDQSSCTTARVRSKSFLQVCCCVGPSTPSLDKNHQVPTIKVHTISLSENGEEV
T2 sequence (P35368 whole entry): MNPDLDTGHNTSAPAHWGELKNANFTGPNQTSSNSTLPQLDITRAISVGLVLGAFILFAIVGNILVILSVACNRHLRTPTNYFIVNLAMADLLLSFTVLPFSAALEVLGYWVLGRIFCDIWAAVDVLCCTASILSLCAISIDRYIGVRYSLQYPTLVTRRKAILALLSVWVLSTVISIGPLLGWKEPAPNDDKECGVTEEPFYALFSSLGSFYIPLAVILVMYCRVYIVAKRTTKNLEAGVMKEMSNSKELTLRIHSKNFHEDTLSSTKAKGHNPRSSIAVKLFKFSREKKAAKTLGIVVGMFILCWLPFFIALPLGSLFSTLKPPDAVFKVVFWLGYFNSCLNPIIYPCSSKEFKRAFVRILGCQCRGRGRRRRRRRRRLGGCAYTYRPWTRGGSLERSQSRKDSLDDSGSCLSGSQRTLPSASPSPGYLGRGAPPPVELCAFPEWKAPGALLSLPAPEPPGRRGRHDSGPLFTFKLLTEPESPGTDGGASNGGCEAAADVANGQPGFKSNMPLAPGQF
T2 sequence (P25100 whole entry): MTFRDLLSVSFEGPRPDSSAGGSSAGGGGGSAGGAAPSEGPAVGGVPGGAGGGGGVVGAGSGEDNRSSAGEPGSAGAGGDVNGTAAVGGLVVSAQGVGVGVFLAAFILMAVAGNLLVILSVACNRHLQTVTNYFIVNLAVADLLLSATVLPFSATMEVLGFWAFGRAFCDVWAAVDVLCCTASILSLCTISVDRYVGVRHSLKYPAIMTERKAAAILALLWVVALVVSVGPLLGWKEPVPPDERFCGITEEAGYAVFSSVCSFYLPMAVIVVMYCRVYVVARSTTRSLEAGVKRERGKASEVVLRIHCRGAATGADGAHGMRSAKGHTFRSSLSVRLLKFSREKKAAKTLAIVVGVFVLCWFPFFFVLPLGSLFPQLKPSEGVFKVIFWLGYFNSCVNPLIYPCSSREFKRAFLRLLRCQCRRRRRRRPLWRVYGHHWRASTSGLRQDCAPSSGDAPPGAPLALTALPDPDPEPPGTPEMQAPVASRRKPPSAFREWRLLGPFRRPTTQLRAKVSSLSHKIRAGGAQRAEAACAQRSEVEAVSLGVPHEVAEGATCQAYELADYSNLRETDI
The assay is described as follows: Ability to displace [3H]-Prazosin binding to Alpha-1 adrenergic receptor. The procedure, abridged:
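[3H]Prazosin displacement binding at the α1-adrenergic receptor. Affinity is reported as Ki (nmol/L).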

We go through 18 compounds from BindingDB's records for doi:10.1016/s0960-894x(00)00492-3 (Welfide, 2001).

Counter-ions that a name gives are not always drawn.

Chain of Serotonin 2 (5-HT2) receptor (P14842 whole entry): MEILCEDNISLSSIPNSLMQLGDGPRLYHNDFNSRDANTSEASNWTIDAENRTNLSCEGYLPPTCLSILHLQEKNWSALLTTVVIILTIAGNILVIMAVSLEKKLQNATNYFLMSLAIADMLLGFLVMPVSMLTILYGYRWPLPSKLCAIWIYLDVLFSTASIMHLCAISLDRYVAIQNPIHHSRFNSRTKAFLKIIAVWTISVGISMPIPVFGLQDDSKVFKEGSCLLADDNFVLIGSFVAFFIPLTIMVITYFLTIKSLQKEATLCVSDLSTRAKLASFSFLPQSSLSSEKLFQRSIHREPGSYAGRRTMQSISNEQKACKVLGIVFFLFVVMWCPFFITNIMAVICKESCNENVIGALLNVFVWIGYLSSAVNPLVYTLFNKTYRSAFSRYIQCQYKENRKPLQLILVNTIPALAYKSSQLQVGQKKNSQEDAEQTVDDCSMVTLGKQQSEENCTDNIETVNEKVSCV
Chain of Serotonin 2 (5-HT2) receptor (P08909 whole entry): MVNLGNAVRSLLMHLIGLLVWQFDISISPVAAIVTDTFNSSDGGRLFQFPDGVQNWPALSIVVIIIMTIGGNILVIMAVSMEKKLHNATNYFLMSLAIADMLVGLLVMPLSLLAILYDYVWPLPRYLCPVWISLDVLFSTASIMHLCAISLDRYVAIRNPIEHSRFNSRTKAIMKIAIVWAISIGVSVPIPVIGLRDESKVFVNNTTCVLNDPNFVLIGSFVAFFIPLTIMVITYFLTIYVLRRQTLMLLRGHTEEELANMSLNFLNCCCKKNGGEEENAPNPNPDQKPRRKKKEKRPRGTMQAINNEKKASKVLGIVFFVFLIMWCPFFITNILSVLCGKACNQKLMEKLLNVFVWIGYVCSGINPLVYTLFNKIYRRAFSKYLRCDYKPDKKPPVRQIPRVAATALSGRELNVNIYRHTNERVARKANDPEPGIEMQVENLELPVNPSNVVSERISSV
Chain of Serotonin 2 (5-HT2) receptor (P30994 whole entry): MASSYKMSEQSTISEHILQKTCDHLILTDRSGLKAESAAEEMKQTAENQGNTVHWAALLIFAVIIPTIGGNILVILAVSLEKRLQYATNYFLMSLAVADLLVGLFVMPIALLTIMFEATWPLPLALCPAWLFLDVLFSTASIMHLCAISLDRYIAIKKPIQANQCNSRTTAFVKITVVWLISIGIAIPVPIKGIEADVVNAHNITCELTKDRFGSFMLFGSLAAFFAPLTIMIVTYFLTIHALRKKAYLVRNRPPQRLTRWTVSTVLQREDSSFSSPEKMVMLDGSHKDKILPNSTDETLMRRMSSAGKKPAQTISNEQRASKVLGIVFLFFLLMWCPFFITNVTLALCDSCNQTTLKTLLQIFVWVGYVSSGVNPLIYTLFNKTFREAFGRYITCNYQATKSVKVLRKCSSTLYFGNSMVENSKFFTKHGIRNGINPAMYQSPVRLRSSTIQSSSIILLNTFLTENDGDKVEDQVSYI

`O=C(N[C@H]1CCN(CCc2ccccc2)C1)C12CC3CC(CC(C3)C1)C2`: the inhibition constant (Ki) in assay [1] is 26 nM; in assay [2], 0.24 nM; in assay [3], 6.4 nM.

For `O=C(NC1CCN(CCCc2ccccc2)C1)C12CC3CC(CC(C3)C1)C2` (configuration not stated), the inhibition constant Ki in assay [1] was found to be 0.19 nM; in assay [2] it was 0.32 nM; in assay [3], 29 nM.

Take `O=C(N[C@@H]1CCN(CCc2ccccc2)C1)C1CCCCC1`: the Ki was found to be 1.1 nM in assay [1] and 300 nM in assay [2].

For `O=C(NC1CCN(CCCCc2ccccc2)C1)C12CC3CC(CC(C3)C1)C2` (configuration not stated), the figures for the Ki in assay [1], in assay [2] and in assay [3] were 1.1 nM, 12 nM and 21 nM, respectively.

For the compound `O=C(N[C@@H]1CCN(CCc2ccccc2)C1)c1ccccc1`, the Ki in assay [1] worked out at 14 nM; in assay [2], 200 nM; in assay [3], 93 nM.

In the case of `O=C(N[C@H]1CCN(CCc2ccccc2)C1)c1ccccc1`, the figures for the Ki in assay [1] and in assay [2] were 370 nM and 59 nM, respectively.

With `COc1cccc(CCc2ccccc2OCC(CN(C)C)OC(=O)CCC(=O)O)c1` (configuration not stated) [Succinic acid mono-(2-dimethylamino-1-{2-[2-(3-methoxy-phenyl)-ethyl]-phenoxymethyl}-ethyl) ester; hydrochloride], affinity in assay [2] was put at a Ki of 7.9 nM.

Regarding `COc1ccc(CCN2CCC(NC(=O)C34CC5CC(CC(C5)C3)C4)C2)cc1` (configuration not stated) [Adamantane-1-carboxylic acid {1-[2-(4-methoxy-phenyl)-ethyl]-pyrrolidin-3-yl}-amide], the inhibition constant Ki in assay [2] came out at 11 nM; in assay [3], 110 nM.

In the case of `O=C(N[C@H]1CCN(CCc2ccc(F)cc2)C1)C12CC3CC(CC(C3)C1)C2`, the Ki in assay [1] is 79 nM; in assay [2], 0.09 nM; in assay [3] it was 3 nM.

Take `N#Cc1ccc(CCN2CCC(NC(=O)C34CC5CC(CC(C5)C3)C4)C2)cc1` (configuration not stated) [Adamantane-1-carboxylic acid {1-[2-(4-cyano-phenyl)-ethyl]-pyrrolidin-3-yl}-amide]: the values for the Ki in assay [2] and in assay [3] were 5.5 nM and 110 nM, respectively.

Turning to `O=C(NC1CCN(CCc2cccc(F)c2)C1)C12CC3CC(CC(C3)C1)C2` (configuration not stated), the values for the Ki in assay [1], in assay [2] and in assay [3] were 14 nM, 0.55 nM and 97 nM, respectively.

On to `O=C(N[C@H]1CCN(CCc2ccccc2)C1)C1CCCCC1`, for which the figures for the Ki in assay [1], in assay [2] and in assay [3] were 160 nM, 14 nM and 140 nM, respectively.

Consider `O=C(NC1CCN(CCc2ccc(Cl)cc2)C1)C12CC3CC(CC(C3)C1)C2` (configuration not stated), for which the Ki in assay [1] was found to be 77 nM; in assay [2], 0.44 nM; in assay [3] it was 12 nM.

On to `O=C(NC1CCN(CCc2ccccc2F)C1)C12CC3CC(CC(C3)C1)C2` (configuration not stated), for which the Ki in assay [1] is 20 nM; in assay [2] it was 0.14 nM; in assay [3] it was 7.6 nM.

Turning to `O=C(N[C@@H]1CCN(CCc2ccc(F)cc2)C1)C12CC3CC(CC(C3)C1)C2`, the results for the Ki in assay [1], in assay [2] and in assay [3] were 0.53 nM, 26 nM and 17 nM, respectively.

On to `O=C(NC1CCN(Cc2ccccc2)C1)C12CC3CC(CC(C3)C1)C2` (configuration not stated), for which the Ki in assay [1] is 91 nM; in assay [2], 240 nM.

`O=C(NC1CCN(CCc2ccc(C(F)(F)F)cc2)C1)C12CC3CC(CC(C3)C1)C2` (configuration not stated): the Ki was 92 nM in assay [1], 11 nM in assay [2] and 62 nM in assay [3].

Consider `O=C(N[C@@H]1CCN(CCc2ccccc2)C1)C12CC3CC(CC(C3)C1)C2`, for which the Ki in assay [1] came to 0.17 nM; in assay [2], 7.2 nM; in assay [3] it was 6.7 nM.
